Source: ChEMBL document CHEMBL5154717, “Identification of thiophene-benzenesulfonamide derivatives for the treatment of multidrug-resistant tuberculosis” (Eur J Med Chem, 2022)
pIC50: −log10 of the molar value. In brackets after ≈: the same amount, converted by molar mass.

What was measured:
[1] = tested on: Mycobacterium tuberculosis; assay: Antimycobacterial activity against Mycobacterium tuberculosis H37Rv measured by MABA assay; type: functional
Summary of the method: (§1)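 Microplate Alamar Blue assay against replicating M. tuberculosis H37Rv or clinical isolates. MIC is the lowest concentration giving ≥90% reduction in fluorescence relative to the mean of replicate bacterium-only controls.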

[2] = Cytotoxicity against African green monkey Vero cells measured by MTT assay; type: toxicity, cell-based; settings: African green monkey (Chlorocebus sabaeus)
Summary of the method: (§2)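 Vero, HepG2 and mouse J774A.1 cells grown in RPMI 1640 with 10% FBS. MTT read-out in 96-well format.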

[3] = Selectivity index, Ratio of IC50 for Vero cells over MIC for Mycobacterium tuberculosis H37Rv; type: toxicity; settings: monkey
[4] = tested on: Mycobacterium tuberculosis; assay: Antimycobacterial activity against Mycobacterium tuberculosis 13946 clinical isolate measured by MABA assay; type: functional; summary of the method: as §1
[5] = tested on: Mycobacterium tuberculosis; assay: Antimycobacterial activity against Mycobacterium tuberculosis 14862 clinical isolate measured by MABA assay; type: functional; summary of the method: as §1
[6] = target: Voltage-gated inwardly rectifying potassium channel KCNH2 (Homo sapiens, UniProt Q12809); assay: Inhibition of hERG; type: toxicity
Summary of the method: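 Electrophysiological recording of hERG current at 30, 10, 3.0, 1.0 and 0.3 µM, run in duplicate for IC50.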

[7] = Metabolic stability in mouse hepatocytes assessed as compound remaining at 1 uM measured by LC-MS/MS analysis; type: ADME, cell-based, Hepatocyte; settings: read-out: Stability
Summary of the method: (§3)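 Compound at 1 µM with hepatocytes at 1 million cells/mL final; human hepatocytes are mixed donor, mouse are male. Incubated at 37 °C in CO2 at ~100 rpm. Sampled at 0, 15, 30, 60, 90 and 120 min, quenched in ice-cold ACN/MeOH with internal standard. Parent remaining measured by LC-MS/MS.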

[8] = Metabolic stability in mouse hepatocytes assessed as half-life at 1 uM measured by LC-MS/MS analysis; type: ADME, cell-based, Hepatocyte; summary of the method: as §3
[9] = Metabolic stability in human hepatocytes assessed as compound remaining at 1 uM measured by LC-MS/MS analysis; type: ADME, cell-based, Hepatocyte; settings: read-out: Stability; summary of the method: as §3
[10] = Metabolic stability in human hepatocytes assessed as half-life at 1 uM measured by LC-MS/MS analysis; type: ADME, cell-based, Hepatocyte; summary of the method: as §3
J774.A1 = assay: Antimycobacterial activity against Mycobacterium tuberculosis H37Rv infected in mouse J774.A1 cells assessed as change in log10 CFU at 5 ug/ml; type: functional; settings: dose 5 µg/ml
Summary of the method: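 Mouse J774A.1 macrophages infected with M. tuberculosis H37Rv, test compound at final 10 or 5 µg/mL. Read-out is intracellular log10 CFU; Δlog10 CFU = untreated minus treated. Triplicates in at least three separate experiments.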

[11] = Cytotoxicity against human HepG2 cells measured by MTT assay; type: toxicity, cell-based; summary of the method: as §2
[12] = Cytotoxicity against mouse J774.A1 cells measured by MTT assay; type: toxicity, cell-based; summary of the method: as §2

Voltage-gated inwardly rectifying potassium channel KCNH2, sequence (Q12809 whole entry): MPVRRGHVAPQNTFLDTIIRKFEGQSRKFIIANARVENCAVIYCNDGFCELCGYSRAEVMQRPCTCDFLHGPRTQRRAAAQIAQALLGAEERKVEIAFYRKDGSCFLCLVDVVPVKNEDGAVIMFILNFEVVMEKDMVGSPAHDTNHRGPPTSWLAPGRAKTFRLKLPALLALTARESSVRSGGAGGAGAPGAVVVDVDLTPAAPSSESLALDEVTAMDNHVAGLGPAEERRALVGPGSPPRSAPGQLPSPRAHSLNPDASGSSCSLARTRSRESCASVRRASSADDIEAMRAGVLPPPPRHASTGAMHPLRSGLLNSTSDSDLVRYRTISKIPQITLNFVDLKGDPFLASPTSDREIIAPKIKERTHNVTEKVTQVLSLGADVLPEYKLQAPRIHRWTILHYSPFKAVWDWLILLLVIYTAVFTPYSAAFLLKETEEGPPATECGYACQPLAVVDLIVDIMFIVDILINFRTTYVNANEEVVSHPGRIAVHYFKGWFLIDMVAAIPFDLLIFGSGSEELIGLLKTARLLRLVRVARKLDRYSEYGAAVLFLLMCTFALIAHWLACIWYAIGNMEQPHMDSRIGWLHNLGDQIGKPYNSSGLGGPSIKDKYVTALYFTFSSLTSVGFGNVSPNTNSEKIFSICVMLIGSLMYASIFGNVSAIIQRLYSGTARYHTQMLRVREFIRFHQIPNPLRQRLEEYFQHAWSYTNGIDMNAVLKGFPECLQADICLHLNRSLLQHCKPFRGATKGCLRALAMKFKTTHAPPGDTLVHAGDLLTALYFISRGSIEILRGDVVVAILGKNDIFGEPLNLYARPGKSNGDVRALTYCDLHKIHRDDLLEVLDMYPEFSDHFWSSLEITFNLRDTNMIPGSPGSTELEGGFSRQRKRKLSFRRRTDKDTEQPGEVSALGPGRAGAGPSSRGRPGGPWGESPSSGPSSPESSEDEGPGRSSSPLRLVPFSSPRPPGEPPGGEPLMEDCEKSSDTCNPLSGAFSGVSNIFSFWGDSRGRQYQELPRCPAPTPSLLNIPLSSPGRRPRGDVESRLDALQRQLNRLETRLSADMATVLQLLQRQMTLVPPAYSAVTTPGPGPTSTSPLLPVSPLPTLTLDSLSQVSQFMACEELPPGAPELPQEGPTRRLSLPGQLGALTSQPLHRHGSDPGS

Structure (SMILES)	MIC [1]	IC50 [2]	selectivity ratio [3]	other results
COC(=O)NC(=O)c1ccsc1NC(=O)c1ccc(S(=O)(=O)N2CCC(=O)CC2)cc1	3.52 µg/mL (≈ 7.56 µM)	–	–	–
COC(=O)NC(=O)c1ccsc1NC(=O)c1ccc(S(=O)(=O)N2CCC(C)CC2)cc1	0.23 µg/mL (≈ 0.494 µM)	9.13 µg/mL (≈ 19.6 µM)	40	–
C[C@H]1COc2c(N3CCN(C)CC3)c(F)cc3c(=O)c(C(=O)O)cn1c23.C[C@H]1COc2c(N3CCN(C)CC3)c(F)cc3c(=O)c(C(=O)O)cn1c23.O [LEVOFLOXACIN]	0.33 µg/mL	–	–	MIC [4]: 1.94 µg/mL; MIC [5]: 1.87 µg/mL
COC(=O)NC(=O)c1ccsc1NC(=O)c1ccc(S(=O)(=O)N2CCC2)cc1	0.13 µg/mL (≈ 0.307 µM)	17.5 µg/mL (≈ 41.3 µM)	134	–
CCOC(=O)NC(=O)c1ccsc1NC(=O)c1ccc(S(=O)(=O)Nc2ccc([N+](=O)[O-])cc2)cc1	3.61 µg/mL (≈ 6.96 µM)	–	–	–
CCCOC(=O)NC(=O)c1ccsc1NC(=O)c1ccc(S(=O)(=O)N2CCOCC2)cc1	2.45 µg/mL (≈ 5.09 µM)	–	–	–
Cc1ccnc(NC(=O)c2ccsc2NC(=O)c2ccc(S(=O)(=O)N3CCCCC3)cc2)n1	0.24 µg/mL (≈ 0.494 µM)	32.8 µg/mL (≈ 67.5 µM)	137	pIC50 [6]: 5.77; remaining at 1 µM [7]: 7.3%; half-life at 1 µM [8]: 7.9 min; remaining at 1 µM [9]: 41.2%; half-life at 1 µM [10]: 23.4 min
CCCOC(=O)NC(=O)c1ccsc1NC(=O)c1ccc(S(=O)(=O)N2CCCCC2)cc1	0.051 µg/mL (≈ 0.106 µM)	56.6 µg/mL (≈ 118 µM)	1110	–
CCN(C)S(=O)(=O)c1ccc(C(=O)Nc2sccc2C(=O)NC(=O)OC)cc1	0.49 µg/mL (≈ 1.15 µM)	10.4 µg/mL (≈ 24.5 µM)	21	–
COC(=O)NC(=O)c1ccsc1NC(=O)c1ccc(S(=O)(=O)N2CCC(O)CC2)cc1	3.67 µg/mL (≈ 7.85 µM)	–	–	–
CCOC(=O)NC(=O)c1ccsc1NC(=O)c1ccc(S(=O)(=O)Nc2ccccn2)cc1	1.55 µg/mL (≈ 3.27 µM)	–	–	–
O=C(Nc1sccc1C(=O)Nc1ccccn1)c1ccc(S(=O)(=O)N2CCCCC2)cc1	29.6 µg/mL (≈ 62.9 µM)	–	–	–
CO[C@H]1/C=C/O[C@@]2(C)Oc3c(C)c(O)c4c(O)c(c(/C=N/N5CCN(C)CC5)c(O)c4c3C2=O)NC(=O)/C(C)=C\C=C\[C@H](C)[C@H](O)[C@@H](C)[C@@H](O)[C@@H](C)[C@H](OC(C)=O)[C@@H]1C [RIFAMPIN]	0.015 µg/mL (≈ 0.0182 µM)	–	–	MIC [4]: > 10 µg/mL; MIC [5]: 9.24 µg/mL (≈ 11.2 µM); Activity (J774.A1): 1.03 deltalog10CFU
CCOC(=O)NC(=O)c1ccsc1NC(=O)c1ccc(S(=O)(=O)Nc2ccc(Br)cc2)cc1	2.79 µg/mL (≈ 5.05 µM)	–	–	–
CCOC(=O)NC(=O)c1ccsc1NC(=O)c1ccc(S(=O)(=O)Nc2ccc(C)cc2)cc1	3.56 µg/mL (≈ 7.3 µM)	–	–	–
CCOC(=O)NC(=O)c1ccsc1NC(=O)c1ccc(S(=O)(=O)Nc2ccc(OC)cc2)cc1	3.64 µg/mL (≈ 7.23 µM)	–	–	–
Cc1ccnc(NC(=O)c2ccsc2NC(=O)c2ccc(S(=O)(=O)N3CCOCC3)cc2)n1	0.87 µg/mL (≈ 1.78 µM)	42.7 µg/mL (≈ 87.6 µM)	49	–
COC(=O)NC(=O)c1ccsc1NC(=O)c1ccc(S(=O)(=O)N2CCC(OC)CC2)cc1	0.03 µg/mL (≈ 0.0623 µM)	18 µg/mL (≈ 37.4 µM)	601	IC50 [11]: 46.1 µg/mL (≈ 95.7 µM); pIC50 [6]: 5.05; MIC [4]: 0.25 µg/mL (≈ 0.519 µM); MIC [5]: 0.44 µg/mL (≈ 0.914 µM); IC50 [12]: 54.9 µg/mL (≈ 114 µM)
O=C(NC(=O)c1ccsc1NC(=O)c1ccc(S(=O)(=O)N2CCCCC2)cc1)OCC(F)(F)F	29.7 µg/mL (≈ 57.2 µM)	–	–	–
CCOC(=O)NC(=O)c1ccsc1NC(=O)c1ccc(S(=O)(=O)Nc2ccc(OC(F)(F)F)cc2)cc1	26.3 µg/mL (≈ 47.2 µM)	–	–	–

Structure (SMILES)	MIC [1]	IC50 [2]	selectivity ratio [3]	other results
CCOC(=O)NC(=O)c1ccsc1NC(=O)c1ccc(S(=O)(=O)N2CCCCCC2)cc1	0.024 µg/mL (≈ 0.05 µM)	3.42 µg/mL (≈ 7.13 µM)	143	–
CN[C@@H]1[C@H](O[C@H]2[C@H](O[C@H]3[C@H](O)[C@@H](O)[C@H](N=C(N)N)[C@@H](O)[C@@H]3N=C(N)N)O[C@@H](C)[C@]2(O)C=O)O[C@@H](CO)[C@H](O)[C@H]1O [STREPTOMYCIN]	0.49 µg/mL (≈ 0.843 µM)	–	–	MIC [4]: > 2 µg/mL; MIC [5]: > 2 µg/mL
COC(=O)NC(=O)c1ccsc1NC(=O)c1ccc(S(=O)(=O)N2CCC(c3ccccc3)CC2)cc1	> 32 µg/mL	–	–	–
CC(C)OC(=O)NC(=O)c1ccsc1NC(=O)c1ccc(S(=O)(=O)N2CCOCC2)cc1	0.45 µg/mL (≈ 0.934 µM)	13.1 µg/mL (≈ 27.3 µM)	29	–
COC(=O)NC(=O)c1ccsc1NC(=O)c1ccc(S(=O)(=O)NC2CCCCC2)cc1	0.92 µg/mL (≈ 1.98 µM)	> 64 µg/mL	> 70	–
CCOC(=O)NC(=O)c1ccsc1NC(=O)c1ccc(S(=O)(=O)Nc2nccs2)cc1	7.64 µg/mL (≈ 15.9 µM)	–	–	–
CCOC(=O)NC(=O)c1ccsc1NC(=O)c1ccc(S(=O)(=O)N2CCCCC2)cc1	0.03 µg/mL (≈ 0.0644 µM)	18.6 µg/mL (≈ 39.9 µM)	619	IC50 [11]: 38.8 µg/mL (≈ 83.3 µM); MIC [4]: < 0.016 µg/mL; MIC [5]: < 0.016 µg/mL; remaining at 1 µM [7]: 66.3%; half-life at 1 µM [8]: 50.6 min; remaining at 1 µM [9]: 49.8%; half-life at 1 µM [10]: 29.9 min; IC50 [12]: 34.3 µg/mL (≈ 73.7 µM)
CCOC(=O)NC(=O)c1ccsc1NC(=O)c1ccc(S(=O)(=O)N2CCC(OC)CC2)cc1	0.03 µg/mL (≈ 0.0605 µM)	21 µg/mL (≈ 42.4 µM)	701	–
COC(=O)NC(=O)c1ccsc1NC(=O)c1ccc(S(=O)(=O)N2CCCCCC2)cc1	0.22 µg/mL (≈ 0.473 µM)	9.13 µg/mL (≈ 19.6 µM)	42	–
COC(=O)NC(=O)c1ccsc1NC(=O)c1ccc(S(=O)(=O)NC23CC4CC(CC(C4)C2)C3)cc1	1.96 µg/mL (≈ 3.79 µM)	–	–	–
O=C(NC(=O)c1ccsc1NC(=O)c1ccc(S(=O)(=O)N2CCOCC2)cc1)OCC(F)(F)F	30.4 µg/mL (≈ 58.4 µM)	–	–	–
CCOC(=O)NC(=O)c1ccsc1NC(=O)c1ccc(S(=O)(=O)N2CCC2)cc1	0.049 µg/mL (≈ 0.112 µM)	> 64 µg/mL	> 1310	MIC [4]: 0.06 µg/mL (≈ 0.137 µM); MIC [5]: 0.062 µg/mL (≈ 0.142 µM)
CCCCNS(=O)(=O)c1ccc(C(=O)Nc2sccc2C(=O)NC(=O)OC)cc1	0.28 µg/mL (≈ 0.637 µM)	29.5 µg/mL (≈ 67.1 µM)	105	–
COC(=O)NC(=O)c1ccsc1NC(=O)c1ccc(S(=O)(=O)N(C)C)cc1	1.19 µg/mL (≈ 2.89 µM)	16.2 µg/mL (≈ 39.3 µM)	14	–
CCOC(=O)NC(=O)c1ccsc1NC(=O)c1ccc(S(=O)(=O)Nc2ccc(F)cc2)cc1	0.98 µg/mL (≈ 1.99 µM)	20.5 µg/mL (≈ 41.8 µM)	21	–
CCOC(=O)NC(=O)c1ccsc1NC(=O)c1ccc(S(=O)(=O)Nc2ccccc2)cc1	0.7 µg/mL (≈ 1.48 µM)	14.5 µg/mL (≈ 30.6 µM)	21	–
COC(=O)NC(=O)c1ccsc1NC(=O)c1ccc(S(=O)(=O)N2CCCC2)cc1	0.1 µg/mL (≈ 0.229 µM)	39.4 µg/mL (≈ 90.2 µM)	395	–
CCOC(=O)NC(=O)c1ccsc1NC(=O)c1ccc(S(=O)(=O)Nc2cccc(F)c2)cc1	1.14 µg/mL (≈ 2.32 µM)	–	–	–
COC(=O)NC(=O)c1ccsc1NC(=O)c1ccc(C(=O)N2CCCCC2)cc1	0.19 µg/mL (≈ 0.457 µM)	> 64 µg/mL	> 337	–
